In experiment [1] the target is Protein farnesyltransferase (Homo sapiens, UniProt P49354+P49356). Kind of experiment: Inhibition of Farnesyltransferase. It counts as protein-complex assay.
For experiment [2], the target named is Geranylgeranyl transferase type I (Homo sapiens, UniProt P49354+P53609). As to the kind of experiment: Inhibition of Geranylgeranyl transferase type I. The experiment is classed as protein-complex assay.
The next experiment concerns Rat1. As to the kind of experiment: Inhibition of anchorage-independent growth of H-Ras-transformed rat-1 cells in soft agar. It counts as functional, cell-based.
In another experiment the test system is NIH3T3. As to the kind of experiment: Highest tested nontoxic concentration (maximum tolerated dose) against NIH3T3 cells in XTT assay. It counts as functional, Mus musculus. In short, it runs like this: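 Untransformed NIH 3T3 cells were seeded at 2500 cells/well. Cells were incubated 48 h at 37 °C, then XTT with phenazine methosulfate was added. XTT reduction served as the measure of live cells.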
A general note: Tetrazolium assays rely on reduction of a dye to a coloured formazan, in cell work by metabolically active cells.

The structures appear in SMILES notation. pIC50: −log10 of the molar value.

Take `CSCC[C@H](NC(=O)[C@@H]1Cc2ccccc2CN1C(=O)[C@@H](NC(=O)c1c[nH]cn1)C(C)C)C(=O)O`: the pIC50 (usually the IC50 on a negative log10 scale, so that one unit is a factor of ten) in experiment [1] was 7.08; in experiment [2], 4.59.

As for `CC(C)(C)[C@H](NCCCc1cnc[nH]1)C(=O)N1Cc2ccccc2C[C@H]1C(=O)N[C@@H](CCC(N)=O)C(=O)O`, the results for the pIC50 in experiment [1] and in experiment [2] were 7.70 and 3.97, respectively.

Regarding `CC(C)(C)[C@H](NCCc1c[nH]cn1)C(=O)N1Cc2ccccc2C[C@H]1C(=O)N[C@@H](CCC(N)=O)C(=O)O`, the pIC50 in experiment [1] is 8.47; in the experiment on Rat1, 5.49; in experiment [2], 4.52.

For `CC(C)(C)[C@H](NC(=O)Cc1c[nH]cn1)C(=O)N1Cc2ccccc2C[C@H]1C(=O)N[C@@H](CCC(N)=O)C(=O)O`, the pIC50 was 7.55 in experiment [1] and 5.41 in the experiment with Rat1. In the experiment on NIH3T3, the MTD was >150 µM.

Consider `CSCC[C@H](NC(=O)[C@@H]1Cc2ccccc2CN1C(=O)[C@@H](NC(=O)Cc1c[nH]cn1)C(C)C)C(=O)O`, for which the pIC50 in experiment [1] is 8.18; with Rat1, 4.30; in experiment [2] it was 5.69. Also, in the experiment with NIH3T3, the MTD is >150 µM.

Turning to `CSCC[C@H](NC(=O)[C@H](Cc1ccccc1)NC(=O)[C@@H](NC(=O)[C@@H](N)Cc1cnc[nH]1)C(C)C)C(=O)O`, the pIC50 in experiment [1] was 5.17.

Take `CC(C)(C)[C@H](NC(=O)CCc1c[nH]cn1)C(=O)N1Cc2ccccc2C[C@H]1C(=O)N[C@@H](CCC(N)=O)C(=O)O`: the figures for the pIC50 in experiment [1] and in experiment [2] were 8.36 and 3.77, respectively.

As for `CSCC[C@H](NC(=O)[C@@H]1Cc2ccccc2CN1C(=O)[C@@H](NCc1c[nH]cn1)C(C)C)C(=O)O`, the pIC50 in experiment [1] was 6.94; in experiment [2], 4.76.

With `CSCC[C@H](NC(=O)[C@@H]1Cc2ccccc2CN1C(=O)[C@@H](NCCc1c[nH]cn1)C(C)C)C(=O)O`, the pIC50 in experiment [1] was 9.10; with Rat1, 5.42; in experiment [2], 6.63. The MTD in the experiment on NIH3T3 is >150 µM.
